Screening data as filed in PubChem BioAssay.
The list is not random: actives were taken first. Their share in the collection is about 3.8%.
NPY2 pot ag: human NPY-Y2 potentiation or agonism, primary screen. P49146. cells expressing NPY-Y2, potentiator/agonist read-out. activation, % at 3.6 µM. 220,000 tested, 0.45% active; in the data active = activation above about 27%;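 note: cells stimulated with NPY near EC25 plus isoproterenol at EC100; 0% = vehicle plus submaximal agonist and 100% = vehicle plus saturating agonist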
Target sequence (P49146 whole entry, looked up): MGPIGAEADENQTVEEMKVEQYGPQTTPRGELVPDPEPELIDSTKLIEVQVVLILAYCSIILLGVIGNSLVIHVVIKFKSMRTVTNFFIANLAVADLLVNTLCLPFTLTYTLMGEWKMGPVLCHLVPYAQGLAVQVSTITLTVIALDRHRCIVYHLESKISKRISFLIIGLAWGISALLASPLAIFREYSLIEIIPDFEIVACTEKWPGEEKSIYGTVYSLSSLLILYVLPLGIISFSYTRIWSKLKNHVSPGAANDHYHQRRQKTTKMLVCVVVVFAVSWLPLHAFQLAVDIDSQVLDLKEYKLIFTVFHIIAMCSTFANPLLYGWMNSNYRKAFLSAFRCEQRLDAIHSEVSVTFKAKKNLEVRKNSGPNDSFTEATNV
INS promoter inh: TRM-6 insulin promoter activity inhibition. TRM-6 cells, insulin promoter-eGFP reporter, imaging; reporter expression induced with tamoxifen. inhibition, % at 2 µM. 130,000 tested, 0.9% active. AID 1273;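 active = inhibition above the mean plus 3 SD, with well images judged a real hit on visual review, cut at about 60% in these data, passing the limit was not always enough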
NPY-Y1 PAM-ag: human NPY-Y1 potentiation or agonism, primary screen. 220,000 tested, 0.37% active. NPY-Y1 expressing cells, potentiator/agonist activation. AID 1304. activation, % at 3.6 µM; in the data active = activation above about 33%, passing the limit was not always enough;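 note: cells stimulated with NPY at EC10 then isoproterenol at EC100; 0% = low agonist plus stimulus and 100% = saturating agonist plus stimulus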
Target sequence (P25929 whole entry, looked up): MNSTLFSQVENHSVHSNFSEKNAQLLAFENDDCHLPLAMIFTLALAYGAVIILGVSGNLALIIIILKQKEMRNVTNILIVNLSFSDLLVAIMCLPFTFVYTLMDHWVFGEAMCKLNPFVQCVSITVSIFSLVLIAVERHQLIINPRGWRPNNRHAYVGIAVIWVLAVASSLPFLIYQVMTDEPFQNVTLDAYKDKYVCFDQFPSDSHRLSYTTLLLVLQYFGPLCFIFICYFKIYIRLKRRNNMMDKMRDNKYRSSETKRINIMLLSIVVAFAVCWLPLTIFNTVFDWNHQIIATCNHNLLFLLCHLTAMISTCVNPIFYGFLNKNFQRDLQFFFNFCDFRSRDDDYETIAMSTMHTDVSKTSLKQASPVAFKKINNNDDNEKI
NPY Y2 blocker: antagonists of human neuropeptide Y receptor Y2 | inhibition, % at 2.7 µM | P49146 | NPY-Y2 expressing cells, antagonist mode | 140,000 tested, 0.99% active; in the data active = inhibition above about 17%;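 note: 0% = vehicle with agonist challenge and 100% = reference antagonist with challenge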
RAM inhibit: yeast RAM network inhibition | S. cerevisiae dse1pr::URA3 reporter, 5-FOA growth OD615, 2 d; analog-sensitive cbk1-as2 kinase mutant strain | inhibition, % at 50 µM | 190,000 tested, 1.8% active | AID 868;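 active = inhibition above a set limit, 3 SD over mean compound inhibition, cut at about 8.4% in these data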;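 note: 0% = DMSO-only wells with no growth and 100% = 10 µM 1-NA-PP1 full growth; inhibition rescues growth on 5-FOA so higher OD means more RAM inhibition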
NPY-Y1 antag: NPY-Y1 (human) receptor antagonism | P25929 | HEK293-CNG Y1 cells, membrane potential fluorescence; NPY at EC95, then isoproterenol | inhibition, % at 3.6 µM | 200,000 tested, 1% active | AID 1040;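 active = inhibition above the campaign mean inhibition of all tested compounds plus 3 SD, cut at about 20% in these data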;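 note: 0% = DMSO wells given NPY plus isoproterenol and 100% = isoproterenol alone without NPY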
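Material: HEK293 cells co-expressing NPY Y1 receptor and cyclic-nucleotide gated channel. Timing: compound incubation 1 h at room temperature, readout 45 min post-stimulation. Signal: fluorescence, membrane potential probe.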
RAM efflux-def: RAM network inhibitors in efflux-deficient yeast; shares compounds with RAM inhibit; S. cerevisiae efflux-deficient reporter strain, 5-FOA growth OD615, 2 days; max inhibition, %; 1,200 tested, under 10 active; AID 1305; call rule not given here;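 note: plate controls were vehicle for no effect and reference inhibitor for full effect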
NPY1 antag conf: human NPY-Y1 antagonism, confirmation | shares compounds with NPY-Y1 antag | HEK293-CNG NPY-Y1, membrane potential fluorescence, cAMP; NPY challenge against isoproterenol-raised cAMP | inhibition, % at 3.6 µM | 1,200 tested, 21% active; in the data active = inhibition above about 20%;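 note: 0% = vehicle with agonist plus stimulus and 100% = stimulus alone without agonist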
NPY2 antag ctr: antagonizes human NPY-Y2, counter-screen to NPY-Y1 antagonists; shares compounds with NPY-Y1 antag; HEK293 NPY-Y2 CNG membrane potential fluorescence, antagonism; cells given NPY, then isoproterenol; inhibition, % at 3.6 µM; 1,200 tested, 28% active; in the data active = inhibition above about 17%;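 note: 0% = DMSO with agonist challenge and 100% = reference antagonist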
NPY-Y1 confirm: confirmation of human NPY-Y1 receptor potentiators or agonists; shares compounds with NPY-Y1 PAM-ag; cell-based NPY-Y1 potentiator/agonist assay; AID 1546; activation, % at 3.6 µM; 280 tested, 20% active; in the data active = activation above about 45%;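 note: cells challenged with NPY at its EC10 plus isoproterenol stimulus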
NPY-Y2 counter: potentiates or activates NPY-Y2, counter-screen for NPY-Y1 hits. AID 1649. shares compounds with NPY-Y1 PAM-ag. HEK293-CNG cells, membrane-potential fluorescence (FLIPR), 1536-well. 280 tested, 20% active. activation, % at 3.6 µM
NPY-Y1 agonist: counter-screen for NPY-Y1 potentiators: agonists of human NPY-Y1. activation, % at 3.6 µM. HEK293 Y1-CNGC, membrane potential fluorescence, agonist mode. shares compounds with NPY-Y1 PAM-ag. 280 tested, 50% active;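 active = percent activation above the mean of DMSO-only control wells plus 3 SD of those wells, cut at about 18% in these data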;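 note: cells challenged with isoproterenol plus Ro 20-1724 with no NPY in test wells; Y1 agonism lowers isoproterenol-driven cAMP and reduces probe fluorescence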
NPY-Y2 ag: human NPY-Y2 agonism as NPY-Y1 counter-screen; activation, % at 3.6 µM; shares compounds with NPY-Y1 PAM-ag; HEK293 Y2-CNGC, membrane potential fluorescence, agonist mode; 280 tested, 67% active;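 active = activation above the solvent-only control wells' mean plus 3 SD, cut at about 11% in these data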;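 note: 0% = DMSO with isoproterenol and 100% = 40 nM NPY maximal response; agonism lowers cAMP so well fluorescence drops in active wells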
CNGC counter: blocks cyclic nucleotide gated channel in NPY-Y1 counter-screen; shares compounds with NPY-Y1 PAM-ag; HEK293-CNG parental, isoproterenol cAMP, membrane potential fluorescence; inhibition, % at 3.6 µM; 280 tested, 42% active;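 active = inhibition above the mean of stimulated solvent-only control wells plus 3 SD, cut at about 22% in these data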;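 note: 0% = isoproterenol-stimulated DMSO wells and 100% = unstimulated DMSO wells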
NPY-Y2 confirm: human NPY-Y2 potentiation or agonism, confirmation | activation, % at 3.6 µM | 450 tested, 20% active | cell-based NPY-Y2 potentiator/agonist assay | shares compounds with NPY2 pot ag
NPY-Y1 counter: NPY-Y1 potentiation or agonism as NPY-Y2 counter-screen; Y1 HEK293-CNG cells, membrane potential fluorescence; shares compounds with NPY2 pot ag; activation, % at 3.6 µM; AID 1651; 450 tested, 20% active; in the data active = activation above about 45%;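 note: cells stimulated with submaximal NPY then isoproterenol with phosphodiesterase inhibitor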
NPY-Y1 agonist 2: human NPY-Y1 agonism as NPY-Y2 potentiator counter-screen | shares compounds with NPY2 pot ag | HEK293 Y1-CNGC, membrane potential fluorescence | activation, % at 3.6 µM | 450 tested, 37% active | AID 1702;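 active = activation above the mean of DMSO-only control wells plus 3 SD, cut at about 18% in these data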;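 note: cells stimulated with 1 µM isoproterenol plus the PDE inhibitor Ro 20-1724; 0% = isoproterenol with DMSO and no NPY and 100% = 40 nM NPY; Y1 agonists lower the membrane potential dye signal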
CNGC inhibitor: counter-screen for NPY-Y2 potentiators: inhibitors of CNG channel activity; 450 tested, 32% active; shares compounds with NPY2 pot ag; inhibition, % at 3.6 µM; HEK293-CNG parental, isoproterenol cAMP, membrane potential fluorescence;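 active = inhibition above the control-well mean plus 3 SD of those wells, cut at about 22% in these data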;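 note: 0% = DMSO with isoproterenol and 100% = DMSO without isoproterenol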
NPY-Y2 ag 2: activates human NPY-Y2 receptor in potentiator counter-screen; 450 tested, 56% active; shares compounds with NPY2 pot ag; activation, % at 3.6 µM; HEK293 Y2/CNGC cells, membrane potential fluorescence, agonist mode;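 active = activation above the mean of solvent-only control wells plus 3 SD, cut at about 10% in these data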;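 note: cells stimulated by isoproterenol with no NPY added so direct agonism is tested; 0% = DMSO with isoproterenol alone and 100% = NPY at EC100 plus isoproterenol; agonism lowers probe fluorescence through less cAMP and CNG channel opening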
* marks the source's active call; other numbers are inactive results; . = no result given. Cut-off read from the data, not from the text of the source, unless noted: active = activation above about 33%; inactive = the rest.

SMILES | NPY2 pot ag | INS promoter inh | NPY-Y1 PAM-ag | NPY Y2 blocker | RAM inhibit | NPY-Y1 antag | NPY1 antag conf | NPY2 antag ctr | others
Cc1c(C(=O)N2CCC3(CC2)OCCO3)sc2ncnc(N(C)c3ccccc3)c12 | -14 | 50 | -6 | 0 | 0 | 8 | . | .
CCOP(=O)(Cc1cc(C#N)oc1C)OCC | -4 | 0 | -7 | 0 | 1 | 6 | . | .
CC12CCCCC1=NC(c1ccc(Br)cc1)N2O (configuration not stated) | -1 | 32 | -3 | 1 | 0 | -6 | . | .
CN1CC=C(c2c[nH]c3ccccc23)CC1 | 0 | . | -2 | 2 | -1 | 36* | 6 | 3
Cc1ccc(NP(=O)(Oc2ccccc2F)Oc2ccccc2F)cc1C | 4 | . | 14 | 10 | 17* | 9 | . | . | RAM efflux-def=2
COc1ccc(C(=O)N2CCCC2=O)cc1 | 6 | -5 | 6 | 3 | 1 | -7 | . | .
c1ccc(CCNCc2ccccc2)cc1 | -1 | -19 | -1 | 0 | 2 | 5 | . | .
CN1C(=O)N(C)C(=O)C2(Cc3cc([N+](=O)[O-])ccc3N(C)C2c2ccccc2)C1=O (configuration not stated) | 5 | -68 | -25 | 0 | -1 | -1 | . | .
CNC(C(=O)c1ccccc1)C(OC)c1cccc([N+](=O)[O-])c1 (configuration not stated) | 5 | . | -3 | . | . | . | . | .
CN1CCN(c2ccc([N+](=O)[O-])c(SCCO)c2)CC1 | 5 | 8 | 0 | . | 0 | 2 | . | .
Cc1cccc(N2CCN(CCc3ccccc3)CC2)c1C | -22 | -40 | -14 | 8 | -1 | 23* | 5 | 8
CN1C(=O)N(C)C(=O)C2(Cc3cc([N+](=O)[O-])ccc3N(C)C2)C1=O | 3 | -33 | 10 | . | 1 | 8 | . | .
C[C@H]1OC[C@@H](C[N+](C)(C)C)O1 | -15 | 14 | -70 | 6 | 0 | 44* | 36* | 22*
CCN(CC)CCCNC(=O)c1c(O)c2ccccc2n(Cc2ccccc2)c1=O | -41 | -5 | -49 | 15 | 0 | 20* | 16 | 26*
Cc1cc(C=O)c(C)n1C1CC1 | 3 | . | 3 | . | 1 | 4 | . | .
O=P(Nc1ccccc1)(Nc1ccccc1)Oc1ccc(Cl)cc1 | 14 | -52 | 41* | 1 | 5 | -2 | . | . | NPY-Y1 confirm=33;NPY-Y2 counter=20;NPY-Y1 agonist=23*;NPY-Y2 ag=22*;CNGC counter=44*
Clc1ccc(COC(Cn2ccnc2)c2ccc(Cl)cc2Cl)c(Cl)c1 (configuration not stated) | -12 | -45 | -63 | 16 | -1 | 23* | 30* | 25*
C/C1=C\[C@@H](C)C/C=C/[C@H]2[C@@H]3O[C@]3(C)[C@@H](C)[C@H]3[C@H](Cc4c[nH]c5ccccc45)NC(=O)[C@]32C(=O)/C=C/C(=O)[C@@H]1O | 39* | . | 11 | . | 0 | 40* | 35* | 7 | NPY-Y2 confirm=5;NPY-Y1 counter=5;NPY-Y1 agonist 2=-1;CNGC inhibitor=5;NPY-Y2 ag 2=17*
COc1ccc2c(c1)c(C(=O)CN1CCN(C)CC1)c(C)n2Cc1ccccc1 | -20 | . | -111 | 16 | 2 | 25* | 8 | 15
C1=C(c2c[nH]c3ccccc23)CCN(Cc2ccccc2)C1 | -6 | -27 | 6 | . | 2 | -4 | . | .
CCOc1ccc2nc(N=Nc3c(O)[nH]c(=O)[nH]c3=O)sc2c1 | 13 | . | 11 | . | . | . | . | .
FC(F)(F)c1nc(N2CCN(c3ccccc3)CC2)nc2c1CCCCC2 | 4 | . | -1 | 4 | 14* | -9 | . | . | RAM efflux-def=4
CCc1nnc(NS(=O)(=O)c2ccc(N=Cc3c(O)n(-c4ccc(Cl)cc4)c(=O)[nH]c3=O)cc2)s1 | 18 | . | 1 | . | 1 | -4 | . | .
CCOc1ccc2nc(N=Nc3c(O)[nH]c(=S)[nH]c3=O)sc2c1 | 11 | . | 13 | . | 12* | -3 | . | . | RAM efflux-def=6
Cc1ccc(N2CCN(CCc3ccccc3)CC2)cc1 | -1 | -14 | -14 | 0 | 1 | -1 | . | .
Cc1ccc(Cn2cc(C=O)c(-c3ccc(C)cc3)n2)cc1 | 5 | 30 | 9 | 1 | 16* | 2 | . | . | RAM efflux-def=1
C=CCSC1=N/C(=C\c2cc(OC)c3c(c2)OCO3)C(=O)S1 | -5 | 7 | -5 | 10 | 12* | 0 | . | . | RAM efflux-def=3
